Calls of active or inactive are those of the source.
Tests used:
[1] = tested on: Mus musculus; test: Anticonvulsant activity in albino CF1 mouse assessed as protection against maximal electroshock-induced seizures at 100 mg/kg, ip after 0.5 hr; assay type: functional, organism-based; set-up: dose 100 mg/kg
Summary of the method: (§1)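 Male albino CF No. 1 mice (18–25 g) dosed ip at 30, 100 and 300 mg/kg in saline or 0.5% methylcellulose, tested 15, 30, 60 and 240 min after dosing. Maximal electroshock seizures elicited with 60-cycle alternating current. Scored as animals protected/animals tested, small qualitative groups.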

[2] = tested on: Mus musculus; test: Anticonvulsant activity in albino CF1 mouse assessed as protection against maximal electroshock-induced seizures at 100 mg/kg, ip after 4 hrs; assay type: functional, organism-based; set-up: dose 100 mg/kg; summary of the method: as §1
[3] = tested on: Mus musculus; test: Neurotoxicity in albino CF1 mouse assessed as minimal motor impairment at 30 mg/kg, ip after 0.5 hr by rotorod test; assay type: toxicity, organism-based; set-up: dose 30 mg/kg, route intraperitoneal; conditions: in vivo
Summary of the method: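 Male albino CF No. 1 mice, compound ip in saline or 0.5% methylcellulose. Rotarod: 1-inch knurled rod at 6 rpm. Toxicity is failure to stay on the rod for 1 min on three successive attempts. Expressed as toxic/tested.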

[4] = tested on: Mus musculus; test: Anticonvulsant activity in albino CF1 mouse assessed as protection against maximal electroshock-induced seizures at 300 mg/kg, ip after 0.5 hr; assay type: functional, organism-based; set-up: dose 300 mg/kg; summary of the method: as §1
[5] = tested on: Mus musculus; test: Anticonvulsant activity in albino CF1 mouse assessed as protection against 6 Hz psychomotor seizure at 100 mg/kg, ip after 4 hrs by minimal clonic seizure test; assay type: functional, organism-based; set-up: dose 100 mg/kg
Summary of the method: (§2)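 Male albino CF No. 1 mice, 18–25 g. Compound dissolved in saline or suspended in 0.5% methylcellulose and given ip beforehand. Corneal stimulation with 0.2 ms monopolar rectangular pulses at 6 Hz for 3 s from a constant-current device. Mice restrained during stimulation, then released and observed for the minimal clonic seizure and automatistic behaviour.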

[6] = tested on: Mus musculus; test: Neurotoxicity in albino CF1 mouse assessed as minimal motor impairment at 300 mg/kg, ip after 4 hrs by rotorod test; assay type: toxicity, organism-based; set-up: dose 300 mg/kg, route intraperitoneal; conditions: in vivo
Summary of the method: (§3)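 Rotarod in male CF No. 1 mice after ip dosing (30, 100, 300 mg/kg; saline or 0.5% methylcellulose) at 15–240 min. Knurled plastic rod, 1-inch diameter, 6 rpm. Toxicity means failing to stay on for 1 min on three successive attempts. Recorded as toxic/tested.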

[7] = tested on: Mus musculus; test: Neurotoxicity in albino CF1 mouse assessed as minimal motor impairment at 100 mg/kg, ip after 0.5 hr by rotorod test; assay type: toxicity, organism-based; set-up: dose 100 mg/kg, route intraperitoneal; conditions: in vivo; summary of the method: as §3
[8] = tested on: Mus musculus; test: Anticonvulsant activity in albino CF1 mouse assessed as protection against 6 Hz psychomotor seizure at 100 mg/kg, ip after 0.5 hr by minimal clonic seizure test; assay type: functional, organism-based; set-up: dose 100 mg/kg; summary of the method: as §2
[9] = tested on: Mus musculus; test: Anticonvulsant activity in albino CF1 mouse assessed as protection against 6 Hz psychomotor seizure at 100 mg/kg, ip after 0.25 hr by minimal clonic seizure test; assay type: functional, organism-based; set-up: dose 100 mg/kg; summary of the method: as §2
[10] = tested on: Mus musculus; test: Anticonvulsant activity in albino CF1 mouse assessed as protection against maximal electroshock-induced seizures at 30 mg/kg, ip after 0.5 hr; assay type: functional, organism-based; set-up: dose 30 mg/kg
Summary of the method: (§4)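 Male albino CF No. 1 mice, 18–25 g. Compound in saline or 0.5% methylcellulose, ip. Seizures elicited by 60-cycle alternating current maximal electroshock. Result expressed as animals protected/animals tested.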

[11] = tested on: Mus musculus; test: Anticonvulsant activity in albino CF1 mouse assessed as protection against maximal electroshock-induced seizures at 300 mg/kg, ip after 4 hrs; assay type: functional, organism-based; set-up: dose 300 mg/kg; summary of the method: as §1
[12] = tested on: Mus musculus; test: Neurotoxicity in albino CF1 mouse assessed as minimal motor impairment at 100 mg/kg, ip after 4 hrs by rotorod test; assay type: toxicity, organism-based; set-up: dose 100 mg/kg, route intraperitoneal; conditions: in vivo; summary of the method: as §3
[13] = tested on: Mus musculus; test: Neurotoxicity in albino CF1 mouse assessed as minimal motor impairment at 300 mg/kg, ip after 0.5 hr by rotorod test; assay type: toxicity, organism-based; set-up: dose 300 mg/kg, route intraperitoneal; conditions: in vivo; summary of the method: as §3
[14] = tested on: Mus musculus; test: Anticonvulsant activity in albino CF1 mouse assessed as protection against 6 Hz psychomotor seizure at 100 mg/kg, ip after 2 hrs by minimal clonic seizure test; assay type: functional, organism-based; set-up: dose 100 mg/kg; summary of the method: as §2
[15] = tested on: Mus musculus; test: Anticonvulsant activity in albino CF1 mouse assessed as protection against subcutaneous metrazol-induced seizures at 30 to 300 mg/kg, ip after 0.5 to 4 hrs; assay type: functional, organism-based
Summary of the method: (§5)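 CF No. 1 male mice dosed ip at 30, 100 or 300 mg/kg (saline or 0.5% methylcellulose), then given pentetrazole 85 mg/kg sc as 0.5% solution in posterior midline. Watched 30 min. Protection means no threshold seizure (single clonic spasm episode of at least 5 s). Expressed as protected/tested.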

[16] = tested on: Mus musculus; test: Anticonvulsant activity in albino CF1 mouse assessed as protection against maximal electroshock-induced seizures at 30 mg/kg, ip after 4 hrs; assay type: functional, organism-based; set-up: dose 30 mg/kg; summary of the method: as §4
[17] = tested on: Mus musculus; test: Anticonvulsant activity in albino CF1 mouse assessed as protection against 6 Hz psychomotor seizure at 100 mg/kg, ip after 1 hr by minimal clonic seizure test; assay type: functional, organism-based; set-up: dose 100 mg/kg; summary of the method: as §2
[18] = tested on: Mus musculus; test: […] activity in ip dosed albino CF1 mouse assessed as inhibition of phenylbenzoquinone-induced writhing administered after 30 mins prior challenge; assay type: functional
Summary of the method: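 Male Albino Swiss (CD-1) mice, 6-8 per dose. Compound given ip in 0.5% methylcellulose. 30 min later, 0.25 ml of 0.02% phenylbenzoquinone injected. After 5 min, writhes counted over 10 min. % effect = (vehicle mean − drug mean)/vehicle mean × 100. ED50 derived; Student's t-test.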

[19] = tested on: Mus musculus; test: Toxicity in albino CF1 mouse assessed as proconvulsant activity at 30 to 300 mg/kg, ip after 0.5 to 4 hrs; assay type: organism-based; set-up: route intraperitoneal; conditions: in vivo; summary of the method: as §5
[20] = tested on: Mus musculus; test: Analgesic activity in albino CF1 mouse assessed as inhibition of heat-induced paw licking or jumping behaviour administered after 30 mins prior heat challenge by hot plate method; assay type: functional

SMILES | Activity [1] | Activity [2] | Activity [3] | Activity [4] | Activity [5] | Activity [6] | Activity [7] | Activity [8] | Activity [9] | Activity [10] | Activity [11] | Activity [12] | Activity [13] | Activity [14] | Activity [15] | Activity [16] | Activity [17] | ED50 [18] [mg/kg] | Activity [19] | ED50 [20] [mg/kg]
Cl.O=C1OCCC1NC1CCCCC1 (racemic) | inactive | inactive | Toxic | inactive | inactive | Non-toxic | Non-toxic | inactive | inactive | inactive | inactive | Non-toxic | Non-toxic | Active | inactive | inactive | inactive | – | – | –
O=C1OCCC1N1CCc2ccccc2C1 (racemic) | inactive | inactive | – | inactive | – | Non-toxic | Non-toxic | – | – | – | inactive | Non-toxic | Non-toxic | – | inactive | – | – | 3.7 | Toxic | 32.4

Source: ChEMBL document CHEMBL2203146, “Search for anticonvulsant and analgesic active derivatives of dihydrofuran-2(3H)-one” (Bioorg Med Chem, 2012)
